Tests used:
[1] = system: Bone; experiment: Drug uptake in ICR mouse bone at 370 kBq/100 ul, iv at 2 mins by gamma-counting analysis; assay type: ADME, organism-based, Bone element; settings: in vivo
Outline: (§1)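 Male ICR mice (5 weeks, about 20 g) got 18F tracer in saline (370 KBq per 100 μL) via tail vein; n = 5 per time point, killed at 2, 10, 30, 60 min. Organs weighed and γ-counted; percent dose per gram wet tissue from comparison with diluted injectate aliquots.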

[2] = system: Brain; experiment: Ratio of drug uptake in brain at 2 mins to drug uptake in brain at 60 mins in ICR mouse at 370 KBq/100 ul, iv; assay type: ADME, organism-based; settings: in vivo
Outline: (§2)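 Normal male ICR mice (5 weeks, about 20 g) received the ¹⁸F tracer in saline (370 KBq per 100 μL) by tail-vein injection. Groups of n = 5 were killed at 2, 10, 30 and 60 min. Organs were removed, weighed and γ-counted against diluted aliquots of the injectate, giving % dose per gram. Stomach and intestine were expressed per organ. The brain ratio is 2 min/60 min uptake. Values are mean ± SD.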

[3] = system: Stomach; experiment: Drug uptake in ICR mouse stomach assessed per organ at 370 kBq/100 ul, iv at 60 mins by gamma-counting analysis; assay type: ADME, organism-based; settings: in vivo, 1 h; outline: as §2
[4] = system: Lung; experiment: Drug uptake in ICR mouse lung at 370 kBq/100 ul, iv at 60 mins by gamma-counting analysis; assay type: ADME, organism-based; settings: in vivo, 1 h; outline: as §1
[5] = system: Spleen; experiment: Drug uptake in ICR mouse spleen at 370 kBq/100 ul, iv at 2 mins by gamma-counting analysis; assay type: ADME, organism-based; settings: in vivo; outline: as §1
[6] = system: Heart; experiment: Drug uptake in ICR mouse heart at 370 kBq/100 ul, iv at 2 mins by gamma-counting analysis; assay type: ADME, organism-based; settings: in vivo; outline: as §1
[7] = system: Lung; experiment: Drug uptake in ICR mouse lung at 370 kBq/100 ul, iv at 30 mins by gamma-counting analysis; assay type: ADME, organism-based; settings: in vivo, 0.5 h; outline: as §1
[8] = system: Brain; experiment: Drug uptake in healthy human brain at 370 KBq/100 ul after 1 hr by autoradiographic analysis; assay type: ADME, tissue-based; settings: in vitro
[9] = system: Bone; experiment: Drug uptake in ICR mouse bone at 370 kBq/100 ul, iv at 60 mins by gamma-counting analysis; assay type: ADME, organism-based, Bone element; settings: in vivo, 1 h; outline: as §1
[10] = system: Heart; experiment: Drug uptake in ICR mouse heart at 370 kBq/100 ul, iv at 60 mins by gamma-counting analysis; assay type: ADME, organism-based; settings: in vivo, 1 h; outline: as §1
[11] = system: Brain; experiment: Drug uptake in ICR mouse brain at 370 kBq/100 ul, iv at 30 mins by gamma-counting analysis; assay type: ADME, organism-based; settings: in vivo, 0.5 h; outline: as §1
[12] = system: Brain; experiment: Drug uptake in ICR mouse brain at 370 kBq/100 ul, iv at 10 mins by gamma-counting analysis; assay type: ADME, organism-based; settings: in vivo; outline: as §1
[13] = system: Liver; experiment: Drug uptake in ICR mouse liver at 370 kBq/100 ul, iv at 30 mins by gamma-counting analysis; assay type: ADME, organism-based; settings: in vivo, 0.5 h; outline: as §1
[14] = system: Brain; experiment: Drug uptake in ICR mouse brain at 370 kBq/100 ul, iv at 2 mins by gamma-counting analysis; assay type: ADME, organism-based; settings: in vivo; outline: as §1
[15] = system: Spleen; experiment: Drug uptake in ICR mouse spleen at 370 kBq/100 ul, iv at 10 mins by gamma-counting analysis; assay type: ADME, organism-based; settings: in vivo; outline: as §1
[16] = system: Kidney; experiment: Drug uptake in ICR mouse kidney at 370 kBq/100 ul, iv at 30 mins by gamma-counting analysis; assay type: ADME, organism-based; settings: in vivo, 0.5 h; outline: as §1
[17] = system: Intestine; experiment: Drug uptake in ICR mouse intestine assessed per organ at 370 kBq/100 ul, iv at 2 mins by gamma-counting analysis; assay type: ADME, organism-based; settings: in vivo
Outline: (§3)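 Male ICR mice (5 weeks, about 20 g) got 18F tracer in saline (370 KBq per 100 μL) via tail vein; n = 5 per time point, killed at 2, 10, 30, 60 min. Organs removed and γ-counted against diluted injectate; expressed as % injected dose per organ.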

[18] = system: Stomach; experiment: Drug uptake in ICR mouse stomach assessed per organ at 370 kBq/100 ul, iv at 2 mins by gamma-counting analysis; assay type: ADME, organism-based; settings: in vivo; outline: as §3
[19] = system: Heart; experiment: Drug uptake in ICR mouse heart at 370 kBq/100 ul, iv at 10 mins by gamma-counting analysis; assay type: ADME, organism-based; settings: in vivo; outline: as §1
[20] = system: Brain; experiment: Drug uptake in wild type C57BL6 mouse brain at 370 KBq/100 ul after 1 hr by autoradiographic analysis; assay type: ADME, tissue-based; settings: in vitro
Outline: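 Paraffin brain sections from 12-month-old male control C57BL6 mice were deparaffinized through xylene and graded ethanol, then held in PBS (0.2 M, pH 7.4) for 30 min. They were incubated with the ¹⁸F tracer (370 KBq per 100 μL) for 1 h at room temperature. Sections were washed in 40% EtOH, rinsed with water for 1 min, dried, and exposed to a phosphor plate for 2 h. The same sections were then stained with thioflavin S.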

[21] = system: Kidney; experiment: Drug uptake in ICR mouse kidney at 370 kBq/100 ul, iv at 10 mins by gamma-counting analysis; assay type: ADME, organism-based; settings: in vivo; outline: as §1
[22] = system: Heart; experiment: Drug uptake in ICR mouse heart at 370 kBq/100 ul, iv at 30 mins by gamma-counting analysis; assay type: ADME, organism-based; settings: in vivo, 0.5 h; outline: as §1
[23] = system: Spleen; experiment: Drug uptake in ICR mouse spleen at 370 kBq/100 ul, iv at 30 mins by gamma-counting analysis; assay type: ADME, organism-based; settings: in vivo, 0.5 h; outline: as §1
[24] = system: Lung; experiment: Drug uptake in ICR mouse lung at 370 kBq/100 ul, iv at 2 mins by gamma-counting analysis; assay type: ADME, organism-based; settings: in vivo; outline: as §1
[25] = system: Intestine; experiment: Drug uptake in ICR mouse intestine assessed per organ at 370 kBq/100 ul, iv at 30 mins by gamma-counting analysis; assay type: ADME, organism-based; settings: in vivo, 0.5 h; outline: as §3
[26] = system: Kidney; experiment: Drug uptake in ICR mouse kidney at 370 kBq/100 ul, iv at 60 mins by gamma-counting analysis; assay type: ADME, organism-based; settings: in vivo, 1 h; outline: as §1
[27] = system: Stomach; experiment: Drug uptake in ICR mouse stomach assessed per organ at 370 kBq/100 ul, iv at 10 mins by gamma-counting analysis; assay type: ADME, organism-based; settings: in vivo; outline: as §3
[28] = system: Blood; experiment: Drug uptake in ICR mouse blood at 370 kBq/100 ul, iv at 2 mins by gamma-counting analysis; assay type: ADME, organism-based; settings: in vivo; outline: as §1
[29] = system: Blood; experiment: Drug uptake in ICR mouse blood at 370 kBq/100 ul, iv at 30 mins by gamma-counting analysis; assay type: ADME, organism-based; settings: in vivo, 0.5 h; outline: as §1
[30] = system: Liver; experiment: Drug uptake in ICR mouse liver at 370 kBq/100 ul, iv at 2 mins by gamma-counting analysis; assay type: ADME, organism-based; settings: in vivo; outline: as §1
[31] = system: Blood; experiment: Drug uptake in ICR mouse blood at 370 kBq/100 ul, iv at 60 mins by gamma-counting analysis; assay type: ADME, organism-based; settings: in vivo, 1 h; outline: as §1
[32] = Displacement of [125I]-IMPY from amyloid beta (1 to 42) fibrils after 2 hrs by gamma-counting analysis
Outline: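 Competition binding with aggregated Aβ1-42 fibrils and [125I]IMPY (60000−100000 cpm/100 μL) in 0.05% BSA (1 mL total); inhibitors 10⁻⁴−10^−8.5 M in ethanol. Incubated 37 °C for 2 h, then GF/B vacuum filtration with PBS (0.02 M, pH 7.4) washes and γ counting. Three repeats; IC50 converted to Ki by Cheng−Prusoff.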

[33] = system: Intestine; experiment: Drug uptake in ICR mouse intestine assessed per organ at 370 kBq/100 ul, iv at 60 mins by gamma-counting analysis; assay type: ADME, organism-based; settings: in vivo, 1 h; outline: as §3
[34] = system: Spleen; experiment: Drug uptake in ICR mouse spleen at 370 kBq/100 ul, iv at 60 mins by gamma-counting analysis; assay type: ADME, organism-based; settings: in vivo, 1 h; outline: as §1
[35] = system: Stomach; experiment: Drug uptake in ICR mouse stomach assessed per organ at 370 kBq/100 ul, iv at 30 mins by gamma-counting analysis; assay type: ADME, organism-based; settings: in vivo, 0.5 h; outline: as §3
[36] = system: Bone; experiment: Drug uptake in ICR mouse bone at 370 kBq/100 ul, iv at 10 mins by gamma-counting analysis; assay type: ADME, organism-based, Bone element; settings: in vivo; outline: as §1
[37] = system: Liver; experiment: Drug uptake in ICR mouse liver at 370 kBq/100 ul, iv at 60 mins by gamma-counting analysis; assay type: ADME, organism-based; settings: in vivo, 1 h; outline: as §1
[38] = system: Blood; experiment: Drug uptake in ICR mouse blood at 370 kBq/100 ul, iv at 10 mins by gamma-counting analysis; assay type: ADME, organism-based; settings: in vivo; outline: as §1
[39] = system: Brain; experiment: Drug uptake in ICR mouse brain at 370 kBq/100 ul, iv at 60 mins by gamma-counting analysis; assay type: ADME, organism-based; settings: in vivo, 1 h; outline: as §1
[40] = system: Kidney; experiment: Drug uptake in ICR mouse kidney at 370 kBq/100 ul, iv at 2 mins by gamma-counting analysis; assay type: ADME, organism-based; settings: in vivo; outline: as §1
[41] = system: Liver; experiment: Drug uptake in ICR mouse liver at 370 kBq/100 ul, iv at 10 mins by gamma-counting analysis; assay type: ADME, organism-based; settings: in vivo; outline: as §1
[42] = n-Octanol-PBS buffer partition coefficient, log D of the compound at 1.5 MBq after 3 mins at pH 7.4; assay type: physicochemical
Outline: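 The tracer was partitioned between n-octanol and PBS by vortexing for 3 min at room temperature, then centrifuged for 5 min at 3000 rpm. Samples of the octanol (50 μL) and aqueous (500 μL) layers were counted. log D is the log of the octanol/PBS counts-per-gram ratio. The octanol layer was repartitioned until values were consistent. Measured in triplicate and repeated three times.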

[43] = system: Lung; experiment: Drug uptake in ICR mouse lung at 370 kBq/100 ul, iv at 10 mins by gamma-counting analysis; assay type: ADME, organism-based; settings: in vivo; outline: as §1
[44] = system: Intestine; experiment: Drug uptake in ICR mouse intestine assessed per organ at 370 kBq/100 ul, iv at 10 mins by gamma-counting analysis; assay type: ADME, organism-based; settings: in vivo; outline: as §3
[45] = system: Bone; experiment: Drug uptake in ICR mouse bone at 370 kBq/100 ul, iv at 30 mins by gamma-counting analysis; assay type: ADME, organism-based, Bone element; settings: in vivo, 0.5 h; outline: as §1

CNc1ccc(-c2nc3ccc(OCCOCCOCC[18F])cc3s2)cn1
Drug uptake [1]: 1.19 % ID/g | Ratio [2]: 1.77 | Drug uptake [3]: 8.78 %ID | Drug uptake [4]: 1.93 % ID/g | Drug uptake [5]: 2.68 % ID/g | Drug uptake [6]: 3.53 % ID/g | Drug uptake [7]: 3.11 % ID/g | Drug uptake [8]: Not Active | Drug uptake [9]: 1.42 % ID/g | Drug uptake [10]: 1.85 % ID/g | Drug uptake [11]: 1.31 % ID/g | Drug uptake [12]: 1.63 % ID/g | Drug uptake [13]: 8.16 % ID/g | Drug uptake [14]: 2.23 % ID/g | Drug uptake [15]: 2.05 % ID/g | Drug uptake [16]: 3.12 % ID/g | Drug uptake [17]: 5.69 %ID | Drug uptake [18]: 2.96 %ID | Drug uptake [19]: 2.16 % ID/g | Drug uptake [20]: Not Active | Drug uptake [21]: 4.04 % ID/g | Drug uptake [22]: 1.96 % ID/g | Drug uptake [23]: 1.74 % ID/g | Drug uptake [24]: 5.53 % ID/g | Drug uptake [25]: 21.68 %ID | Drug uptake [26]: 2.66 % ID/g | Drug uptake [27]: 9.44 %ID | Drug uptake [28]: 6.92 % ID/g | Drug uptake [29]: 3.49 % ID/g | Drug uptake [30]: 15.22 % ID/g | Drug uptake [31]: 2.94 % ID/g | Ki [32]: 9.3 nM | Drug uptake [33]: 18.6 %ID | Drug uptake [34]: 1.49 % ID/g | Drug uptake [35]: 11.46 %ID | Drug uptake [36]: 0.86 % ID/g | Drug uptake [37]: 4.12 % ID/g | Drug uptake [38]: 4.25 % ID/g | Drug uptake [39]: 1.26 % ID/g | Drug uptake [40]: 6.02 % ID/g | Drug uptake [41]: 9.38 % ID/g | logD at 0.05 h [42]: 2.85 | Drug uptake [43]: 3.36 % ID/g | Drug uptake [44]: 10.06 %ID | Drug uptake [45]: 1.33 % ID/g

— ChEMBL document CHEMBL2177098, “Synthesis and evaluation of novel ¹⁸F labeled 2-pyridinylbenzoxazole and 2-pyridinylbenzothiazole derivatives as ligands for positron emission tomography (PET) imaging of β-amyloid plaques” (J Med Chem, 2012)
